The values that follow come from ChEMBL document CHEMBL1154414, “In vitro and in vivo activities of T-705 against arenavirus and bunyavirus infections” (Antimicrob Agents Chemother, 2007).

pEC50: −log10 of the molar value. Activity calls are given as the source filed them. No cut-off for these calls is given here.

The test system of data set [1] is Punta Toro virus. The experiment in a line: Antiviral activity against 500 PFU Punta Toro virus Adames infected C57BL/6 mouse assessed as animals with detectable virus level in liver at 30 mg/kg, po twice daily administered 4 hrs before viral challenge measured on day 3 of viral infection. It counts as functional. The method in brief: (§1)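 T-705 was suspended in 0.4% carboxymethylcellulose and given by oral gavage twice daily. Mice were infected subcutaneously with PTV. Five mice per group (10 placebo) were sacrificed on day 3 or 4. Liver homogenate or serum was serially diluted onto triplicate LLC-MK2 monolayers, and CPE was read at 6–8 days. The detection limit was 2.8 log10 CCID50 per 0.1 g liver or 0.1 ml serum.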

Data set [2] deals with Punta Toro virus. The experiment in a line: Antiviral activity against 500 PFU Punta Toro virus Adames infected C57BL/6 mouse assessed as animals with detectable virus level in liver at 25 mg/kg, po twice daily administered 4 hrs before viral challenge measured on day 4 of viral infection. The class given is functional. An outline of the steps:
as §1

Data set [3] relates to Pichinde virus. The data set is described as follows: Antiviral activity against Pichinde virus An 4763 infected Syrian golden hamster assessed as mean viral titer per 0.1 mL of serum at 15 mg/kg, po twice daily for 7 days administered 4 hrs before viral-challenge measured on day 7 of viral infection. The class given is functional.
The test system of data set [4] is Punta Toro virus. The data set is described as follows: Antiviral activity against Punta Toro virus Adames infected Syrian golden hamster assessed as survival at 60 mg/kg, po twice daily for 6 days administered 4 hrs before viral challenge. It counts as functional.
Data set [5] deals with Punta Toro virus. The data set is described as follows: Antiviral activity against 500 PFU Punta Toro virus Adames infected C57BL/6 mouse assessed as mean viral titer per 0.1 g of liver at 100 mg/kg, po administered 4 hrs before viral challenge measured on day 4 of viral infection. The class given is functional. The method in brief:
(§2)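 Mice were infected subcutaneously with PTV and dosed by oral gavage twice daily; 5 per group (10 placebo) were killed on day 3 or 4. Liver homogenate or serum was serially diluted onto triplicate LLC-MK2 monolayers, and CPE was read 6–8 days later. 50% endpoints gave log10 CCID50 per 0.1 g liver or 0.1 ml serum. Detection range was 2.8–9.5; undetectable samples were assigned <2.8.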

Data set [6] concerns Punta Toro virus. The data set is described as follows: Antiviral activity against 5000 PFU Punta Toro virus Adames infected C57BL/6 mouse assessed as survival at 30 mg/kg, po twice daily for 5 days 24 hrs post viral challenge. The class given is functional. The method in brief: (§3)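 PTV was inoculated subcutaneously into mice in groups of 15 (25–30 placebo). Dosing was by oral gavage twice daily for 5–7 days, with T-705 suspended in 0.4% CMC and ribavirin in saline. Remaining animals were observed 21–28 days for survival and day of death. Test doses had first been checked for tolerance in uninfected animals.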

The subject of data set [7] is Pichinde virus. The data set is described as follows: Antiviral activity against Pichinde virus An 4763 infected Syrian golden hamster assessed as mean viral titer per 0.1 mL of serum at 60 mg/kg, po twice daily for 7 days administered 4 hrs before viral-challenge measured on day 7 of viral infection. It counts as functional.
Data set [8] has as its system Pichinde virus. The experiment in a line: Antiviral activity against Pichinde virus An 4763 assessed as reduction of 1 log10 unit viral titer yields after 7 to 8 days. The class given is functional.
The test system of data set [9] is Punta Toro virus. The experiment in a line: Antiviral activity against 500 PFU Punta Toro virus Adames infected C57BL/6 mouse assessed as mean viral titer per 0.1 mL of serum at 50 mg/kg, po twice daily administered 4 hrs before viral challenge measured on day 4 of viral infection. The class given is functional. An outline of the steps:
as §2

Data set [10] relates to Punta Toro virus. The data set is described as follows: Antiviral activity against Punta Toro virus Adames infected Syrian golden hamster assessed as animals with detectable virus level in liver at 60 mg/kg, po twice daily administered 4 hrs before viral challenge measured on day 4 of viral infection. The class given is functional.
Data set [11] has as its system Punta Toro virus. The data set is described as follows: Antiviral activity against 500 PFU Punta Toro virus Adames infected C57BL/6 mouse assessed as animals with detectable virus level in liver at 5 mg/kg, po twice daily administered 4 hrs before viral challenge measured on day 3 of viral infection. The class given is functional. The method in brief:
as §1

Another data set concerns Enterovirus. The data set is described as follows: Antiviral activity against Rhinovirus. The class given is functional, organism-based.
The test system of data set [12] is Punta Toro virus. The data set is described as follows: Antiviral activity against 500 PFU Punta Toro virus Adames infected C57BL/6 mouse assessed as inhibition of liver damage at 75 mg/kg/day, po twice daily administered 4 hrs before viral challenge measured on day 3 of viral infection. The class given is functional, organism-based. The method in brief: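 Mice were infected with PTV subcutaneously and dosed by oral gavage twice daily (0.4% CMC vehicle). Five animals per group (10 placebo) were sacrificed on day 3 or 4. Livers were scored 0–4 for hepatic icterus, where 0 is normal and 4 is maximal yellow coloration.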

In data set [13] the test system is Punta Toro virus. The experiment in a line: Antiviral activity against 500 PFU Punta Toro virus Adames infected C57BL/6 mouse assessed as survival at 100 mg/kg, po twice daily for 5 days administered 4 hrs before viral challenge. It counts as functional, organism-based. Details: dose 100 mg/kg. The method in brief: as §3
Data set [14] deals with Punta Toro virus. The data set is described as follows: Antiviral activity against 500 PFU Punta Toro virus Adames infected C57BL/6 mouse assessed as mean serum ALT levels at 200 mg/kg, po twice daily administered 4 hrs before viral challenge measured on day 4 of viral infection. The class given is functional. The method in brief:
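Subcutaneous PTV infection was followed by oral gavage twice daily with drug suspended in 0.4% CMC. Serum was collected from 5 sacrificed mice per group (10 placebo) on day 3 or 4. ALT activity was measured by kinetic assay, and sham-infected mice set the baselines.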

Data set [15] deals with Pichinde virus. The experiment in a line: Antiviral activity against Pichinde virus An 4763 infected Syrian golden hamster assessed as mean day of death at 60 mg/kg, po twice daily for 7 days administered 4 hrs before viral-challenge. It counts as functional.
For data set [16], the system named is Pichinde virus. The experiment in a line: Antiviral activity against Pichinde virus An 4763 infected Syrian golden hamster assessed as mean viral titer per 0.1 g of liver at 15 mg/kg, po twice daily for 7 days administered 4 hrs before viral-challenge measured on day 7 of viral infection. The class given is functional.
The test system of data set [17] is Punta Toro virus. The experiment in a line: Antiviral activity against 500 PFU Punta Toro virus Adames infected C57BL/6 mouse assessed as animals with detectable virus level in serum at 50 mg/kg, po twice daily administered 4 hrs before viral challenge measured on day 4 of viral infection. It counts as functional. The method in brief: as §1
In data set [18] the test system is Punta Toro virus. The experiment in a line: Antiviral activity against 500 PFU Punta Toro virus Adames infected C57BL/6 mouse assessed as mean serum ALT levels at 5 mg/kg, po twice daily administered 4 hrs before viral challenge measured on day 3 of viral infection. The class given is functional. The method in brief:
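C57BL/6 mice received subcutaneous PTV, then oral gavage twice daily for 5–7 days. T-705 was given in 0.4% CMC and ribavirin in saline. Five mice per group (10 placebo) were killed on day 3 or 4, and serum was collected. ALT activity was measured by kinetic assay. Three sham-infected mice set baselines.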

Data set [19] relates to Punta Toro virus. The experiment in a line: Antiviral activity against 500 PFU Punta Toro virus Adames infected C57BL/6 mouse assessed as animals with detectable virus level in serum at 30 mg/kg, po twice daily administered 4 hrs before viral challenge measured on day 3 of viral infection. The class given is functional. An outline of the steps: as §1
For data set [20], the system named is Punta Toro virus. The data set is described as follows: Antiviral activity against 500 PFU Punta Toro virus Adames infected C57BL/6 mouse assessed as mean viral titer per 0.1 mL of serum at 10 mg/kg, po twice daily administered 4 hrs before viral challenge measured on day 3 of viral infection. It counts as functional. An outline of the steps:
as §2

Data set [21] in a line: Cytotoxicity against african green monkey Vero cells after 7 to 8 days by neutral-red dye uptake assay. It counts as cell-based. To be noted: chlorocebus sabaeus. An outline of the steps: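 Subconfluent (50-70%) Vero cells received half-log drug dilutions without virus and were held at 37°C, 5% CO2 for 7-8 days. Cells were stained with 0.034% neutral red for 2 h, and the dye was extracted 30 min in ethanol with Sorenson's citrate buffer. Absorbance was read at 540 nm as % of untreated controls. CC50 was derived by regression.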

Data set [22] deals with Pichinde virus. The data set is described as follows: Antiviral activity against Pichinde virus An 4763 infected Syrian golden hamster assessed as animals with detectable virus level in serum at 40 mg/kg, po twice daily for 7 days administered 4 hrs before viral-challenge measured on day 7 of viral infection. The class given is functional.

For orientation: EC90 means the concentration at which the effect reaches the 90% level. What is called pEC50 is −log10 of the EC50, conventionally taken in molar units. On to `NC(=O)c1nc(F)cnc1O` [FAVIPIRAVIR], for which the Activity is 0% with Punta Toro virus [1]; 0% in the data set on Punta Toro virus [2]; 90% in the data set on Punta Toro virus [6]; 20% in the data set on Punta Toro virus [10]; 0% with Punta Toro virus [11]; 37 IU/L in the data set on Punta Toro virus [14]. Moreover, the Activity with Pichinde virus [15] was 22 days; in the data set on Punta Toro virus [17] it was 10%; in the data set with Punta Toro virus [18], 2461 IU/L; with Punta Toro virus [19] it was 80%. Moreover, the log10CCID50 was under 5.3 in the data set with Pichinde virus [3]; under 2.8 with Punta Toro virus [5]; under 2.8 in the data set with Pichinde virus [7]; under 3.1 with Punta Toro virus [9]; 7.7 in the data set with Pichinde virus [16]; 6.2 in the data set on Punta Toro virus [20]. Moreover, the survival at 60 mg/kg with Punta Toro virus [4] came out at 90%. In the data set with Pichinde virus [8], the 90% effect concentration (EC90) is 19 µM. In the data set on Enterovirus, this molecule had a pEC50 of 3.84. Moreover, the result in the data set with Punta Toro virus [12] and with Punta Toro virus [13] was Active.

In general, CC50 refers to the concentration at which the toxic effect on the cells reaches its halfway point. The molecule `NC(=O)c1ncn([C@@H]2O[C@H](CO)[C@@H](O)[C@H]2O)n1` [RIBAVIRIN] returned a half-maximal cytotoxic concentration (CC50) in data set [21] of 156 µM. Moreover, the Activity with Pichinde virus [22] is listed as 40%.
